In assay [1] the test system is Mycobacterium tuberculosis variant bovis. Nature of the assay: Antitubercular activity against Mycobacterium bovis BCG measured after 10 days by liquid broth microdilution assay. The format is functional. Particulars: 240 h, time 10 day. Put shortly: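 Broth microdilution in 7H9 with 0.2% glycerol, 0.05% Tween 80 and 10% ADS. Mid-log cultures (OD600 0.4–0.6) were diluted to OD600 0.005 (1.0 × 10^6 CFU ml−1) and added to two-fold serial compound dilutions. Plates were incubated at 37 °C for 10 days and read visually. MIC was the lowest concentration with no turbidity.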
On the technique in general: Dilution methods test growth across graded concentrations, often in twofold steps.

Assay [2] shares this test system. Nature of the assay: Antitubercular activity against Mycobacterium bovis BCG assessed as inhibition of intracellular ATP synthesis incubated for 24 hrs by BacTiter-Glo microbial cell viability assay. The format is functional, organism-based. Summed up: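 Mid-log cultures were adjusted to OD600 0.05 and exposed to compounds at 37 °C for 24 h. BacTiter-Glo reagent was then added for 12 min and luminescence was read. H37Ra and BCG were grown in 7H9 with glycerol, Tween 80 and ADS. mc2 6230 was grown with tyloxapol plus methionine, leucine, arginine and pantothenate. Values are the mean of triplicates.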

The results in this text go back to ChEMBL document CHEMBL5532690, “Antitubercular activity of 2-mercaptobenzothiazole derivatives targeting Mycobacterium tuberculosis type II NADH dehydrogenase” (RSC Med Chem, 2024).

Each structure is given as a SMILES string. In brackets after ≈: the same amount, converted by molar mass. Where only a bound is given, the exact number is not on record here.

The term MIC90 denotes the lowest concentration that inhibits either 90% of growth or 90% of the strains tested, depending on the study. A high value points to weaker potency. By IC50 is commonly meant the concentration needed to halve the response being measured.

Compound `O=C(CSc1nc2ccccc2c(=O)[nH]1)NC1CCCCC1` came in with an MIC90 in assay [1] of 1 µg/mL (≈ 3.15 µM). Further, the IC50 in assay [2] came out at 4.99 µg/mL (≈ 15.7 µM).

Regarding `O=C(CSc1nc2c(ccc3ccccc32)s1)NC1CCCCC1`, in assay [1], the MIC90 was 64 µg/mL (≈ 180 µM). Moreover, the IC50 in assay [2] came out at 38 µg/mL (≈ 106 µM).

`O=C(CSc1nc2c(Br)cc(C(F)(F)F)cc2s1)NC1CCCCC1` had an MIC90 in assay [1] of 64 µg/mL (≈ 141 µM). The IC50 in assay [2] came to 39.8 µg/mL (≈ 87.9 µM).

In assay [1], `O=C(CSc1nc2c(Br)cc(F)cc2s1)NC1CCCCC1` gave an MIC90 of 4 µg/mL (≈ 9.92 µM). For the same compound, the IC50 in assay [2] was 13.5 µg/mL (≈ 33.5 µM).

`O=C(CSc1nc2c(Br)cc(OC(F)(F)F)cc2s1)NC1CCCCC1` had an MIC90 in assay [1] of 128 µg/mL (≈ 273 µM). Besides, the IC50 in assay [2] stood at 40.8 µg/mL (≈ 86.9 µM).

`Cc1cc(C)c2nc(SCC(=O)NC3CCCCC3)sc2c1` registered an MIC90 in assay [1] of 4 µg/mL (≈ 12 µM). Besides, the IC50 in assay [2] amounted to 13.4 µg/mL (≈ 40.2 µM).

`O=C(CSc1nc2ccc(F)cc2s1)NC1CCCCC1` registered an MIC90 in assay [1] of 8 µg/mL (≈ 24.7 µM). Further, the half-inhibitory concentration (IC50) in assay [2] is 19.7 µg/mL (≈ 60.6 µM).

Turning to `CC(C)c1ccc2nc(SCC(=O)NC3CCCCC3)sc2c1`, in assay [1], the MIC90 was found to be 4 µg/mL (≈ 11.5 µM). In assay [2], the IC50 stood at 9.89 µg/mL (≈ 28.4 µM).

`O=C(CSc1nc2ccccc2s1)NC1CCCCC1`: in assay [1], the MIC90 was determined as 64 µg/mL (≈ 209 µM). Also, the IC50 in assay [2] worked out at 33.2 µg/mL (≈ 108 µM).

In assay [1], `O=C(CSc1nc2ccc(OC(F)(F)F)cc2s1)NC1CCCCC1` yielded an MIC90 of 128 µg/mL (≈ 328 µM). Also, the IC50 in assay [2] was 30.4 µg/mL (≈ 77.9 µM).

In turn, `O=C(CSc1nc2ccc([N+](=O)[O-])cc2s1)NC1CCCCC1` had an MIC90 in assay [1] of 32 µg/mL (≈ 91.1 µM). Further, the IC50 in assay [2] was 34.4 µg/mL (≈ 98 µM).

In assay [1], `O=C(CSc1nc2ccc(Br)cc2s1)NC1CCCCC1` returned an MIC90 of 128 µg/mL (≈ 332 µM). The IC50 in assay [2] turned out to be 31.8 µg/mL (≈ 82.4 µM).

The compound `O=C(CSc1nc2ccc(C(F)(F)F)cc2s1)NC1CCCCC1` showed an MIC90 in assay [1] of 128 µg/mL (≈ 342 µM). Also, in assay [2], the half-inhibitory concentration (IC50) came out at 19.7 µg/mL (≈ 52.6 µM).

Take `Cc1ccc2nc(SCC(=O)NC3CCCCC3)sc2c1`: the MIC90 in assay [1] worked out at 16 µg/mL (≈ 49.9 µM). The IC50 in assay [2] was determined as 14.4 µg/mL (≈ 44.9 µM).

In assay [1], `O=C(CSc1nc2ccc(Cl)cc2s1)NC1CCCCC1` yielded an MIC90 of 64 µg/mL (≈ 188 µM). Moreover, the IC50 in assay [2] amounted to 32.9 µg/mL (≈ 96.4 µM).

Compound `CC(C)/N=c1\cc2n(-c3ccc(Cl)cc3)c3ccccc3nc-2cc1Nc1ccc(Cl)cc1` [CLOFAZIMINE] gave an MIC90 in assay [1] of 0.25 µg/mL (≈ 0.528 µM).

In assay [1], `NNC(=O)c1ccncc1` [ISONIAZID] gave an MIC90 of 0.06 µg/mL (≈ 0.438 µM).

`CO[C@H]1/C=C/O[C@@]2(C)Oc3c(C)c(O)c4c(O)c(c(/C=N/N5CCN(C)CC5)c(O)c4c3C2=O)NC(=O)/C(C)=C\C=C\[C@H](C)[C@H](O)[C@@H](C)[C@@H](O)[C@@H](C)[C@H](OC(C)=O)[C@@H]1C` [RIFAMPIN] gave an MIC90 in assay [1] of 0.03 µg/mL (≈ 0.0365 µM).

In turn, `C=C(C)[C@H]1Cc2c(ccc3c2O[C@@H]2COc4cc(OC)c(OC)cc4[C@@H]2C3=O)O1` [ROTENONE] gave an MIC90 in assay [1] greater than 64 µg/mL.
